Data as given in ChEMBL document CHEMBL1914438, “Synthesis and biological activity of novel N-cycloalkyl-(cycloalkylaryl)-2-[(3-R-2-oxo-2H-[1,2,4]triazino[2,3-c]quinazoline-6-yl)thio]acetamides” (2011).

Key:
Type in all cases: functional
[1] = system: Staphylococcus aureus; assay: Antibacterial activity against Staphylococcus aureus assessed as zone of inhibition at 0.5 mg/mL after 24 hrs by stiff-plate agar-diffusion method; settings: read-out: DIZ
[2] = system: SK-MEL-28; assay: Cytotoxicity against human SK-MEL-28 cells assessed as cell growth at 10^-5 M after 48 hrs by SRB assay; settings: SK-MEL-28, 48 h, read-out: Activity
In short: (§1)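 NCI human tumor cell line panel from nine cancer types. Each line was inoculated and preincubated 24–48 h, then exposed to a single concentration (10^-5 M) for 48 h. Growth was read by sulforhodamine B protein staining, measured spectrophotometrically. Value reported as percent growth of treated cells relative to untreated controls.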

[3] = system: Escherichia coli; assay: Antibacterial activity against Escherichia coli assessed as zone of inhibition at 0.5 mg/mL after 24 hrs by stiff-plate agar-diffusion method; settings: read-out: DIZ
[4] = system: Malme-3M; assay: Cytotoxicity against human MALME-3M cells assessed as cell growth at 10^-5 M after 48 hrs by SRB assay; settings: read-out: Activity
In short: (§2)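 NCI 60-cell-line one-dose primary screen: cells inoculated and preincubated 24–48 h, then test agent added at a single 10^-5 M concentration for a further 48 h. Endpoint is sulforhodamine B protein staining read spectrophotometrically. Reported as percent growth relative to untreated control cells.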

[5] = system: SR; assay: Growth inhibition of human SR cells after 48 hrs by SRB assay
In short: (§3)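 NCI 60-cell-line human tumor panel. Cells were inoculated and preincubated for 24–48 h, then exposed continuously to compound for 48 h. Primary screen used a single 10^-5 M concentration. Growth was measured by sulforhodamine B protein staining, read spectrophotometrically, and reported as percent growth versus untreated controls. Selected compounds were also run at five 10-fold dilutions (10^-4 to 10^-8 M) to derive GI50 from time-zero-corrected absorbances.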

[6] = Growth inhibition of human Hs 578T cells after 48 hrs by SRB assay
In short: (§4)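 NCI panel of about 60 human tumor lines, 48 h continuous exposure at five 10-fold dilutions from 10^-4 to 10^-8 M. SRB protein staining was read as absorbance at time zero, in untreated controls and at each concentration. GI50 is the concentration giving 50% lower net protein increase than controls. TGI is where Ti = Tz, and LC50 is 50% protein loss versus start.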

[7] = system: NCI-H522; assay: Cytotoxicity against human NCI-H522 cells assessed as cell growth at 10^-5 M after 48 hrs by SRB assay; settings: NCI-H522, 48 h, read-out: Activity; in short: as §1
[8] = system: OVCAR-3; assay: Cytotoxicity against human OVCAR3 cells assessed as cell growth at 10^-5 M after 48 hrs by SRB assay; settings: OVCAR-3, 48 h, read-out: Activity; in short: as §1
[9] = system: HOP-92; assay: Growth inhibition of human HOP92 cells after 48 hrs by SRB assay; settings: HOP-92, 48 h; in short: as §4
[10] = system: DU-145; assay: Cytotoxicity against human DU145 cells assessed as cell growth at 10^-5 M after 48 hrs by SRB assay; settings: DU-145, 48 h, read-out: Activity; in short: as §2
[11] = system: Aspergillus niger; assay: Antifungal activity against Aspergillus niger assessed as zone of inhibition of late spore formation at 0.5 mg/mL after 48 to 72 hrs by stiff-plate agar-diffusion method; settings: read-out: DIZ
[12] = system: COLO 205; assay: Growth inhibition of human COLO205 cells after 48 hrs by SRB assay; settings: COLO 205, 48 h; in short: as §4
[13] = system: SN12C; assay: Cytotoxicity against human SN12C cells assessed as cell growth at 10^-5 M after 48 hrs by SRB assay; settings: read-out: Activity; in short: as §1
[14] = system: SNB-19; assay: Cytotoxicity against human SNB19 cells assessed as cell growth at 10^-5 M after 48 hrs by SRB assay; settings: SNB-19, 48 h, read-out: Activity; in short: as §1
[15] = system: HOP-62; assay: Growth inhibition of human HOP62 cells after 48 hrs by SRB assay; settings: HOP-62, 48 h; in short: as §4
[16] = system: COLO 205; assay: Cytotoxicity against human COLO205 cells assessed as cell growth at 10^-5 M after 48 hrs by SRB assay; settings: COLO 205, 48 h, read-out: Activity; in short: as §2
[17] = system: HT-29; assay: Cytotoxicity against human HT-29 cells assessed as cell growth at 10^-5 M after 48 hrs by SRB assay; settings: HT-29, 48 h, read-out: Activity; in short: as §2
[18] = system: MDA-MB-231; assay: Growth inhibition of human MDA-MB-231 cells after 48 hrs by SRB assay; settings: MDA-MB-231, 48 h; in short: as §4
[19] = system: NCI-H522; assay: Growth inhibition of human NCI-H522 cells after 48 hrs by SRB assay; settings: NCI-H522, 48 h; in short: as §4
[20] = Cytotoxicity against human NCI60 cells assessed as cell growth at 10^-5 M after 48 hrs by SRB assay; settings: NCI60, 48 h, read-out: Activity; in short: as §1
[21] = system: OVCAR-8; assay: Cytotoxicity against human OVCAR8 cells assessed as cell growth at 10^-5 M after 48 hrs by SRB assay; settings: OVCAR-8, 48 h, read-out: Activity; in short: as §1
[22] = system: MDA-MB-468; assay: Cytotoxicity against human MDA-MB-468 cells assessed as cell growth at 10^-5 M after 48 hrs by SRB assay; settings: MDA-MB-468, 48 h, read-out: Activity; in short: as §2
[23] = system: KM12; assay: Cytotoxicity against human KM12 cells assessed as cell growth at 10^-5 M after 48 hrs by SRB assay; settings: KM12, 48 h, read-out: Activity; in short: as §2
[24] = system: SNB-75; assay: Growth inhibition of human SNB75 cells after 48 hrs by SRB assay; settings: SNB-75, 48 h; in short: as §3
[25] = system: MDA-MB-468; assay: Growth inhibition of human MDA-MB-468 cells after 48 hrs by SRB assay; settings: MDA-MB-468, 48 h; in short: as §4
[26] = system: SNB-19; assay: Growth inhibition of human SNB19 cells after 48 hrs by SRB assay; settings: SNB-19, 48 h; in short: as §3
[27] = system: NCI-H23; assay: Cytotoxicity against human NCI-H23 cells assessed as cell growth at 10^-5 M after 48 hrs by SRB assay; settings: NCI-H23, 48 h, read-out: Activity; in short: as §1
[28] = system: RPMI-8226; assay: Growth inhibition of human RPMI8226 cells after 48 hrs by SRB assay; settings: RPMI-8226, 48 h; in short: as §4
[29] = system: SF-295; assay: Cytotoxicity against human SF295 cells assessed as cell growth at 10^-5 M after 48 hrs by SRB assay; settings: SF-295, 48 h, read-out: Activity; in short: as §1
[30] = read-out: pLC50 (the source's name) (converted)

With CCC1C2CCC(C2)C1NC(=O)CSc1nc2ccccc2c2nc(=O)c(-c3ccc(OC)cc3)nn12 (stereo unspecified) as the molecule, how does the zone of inhibition at 500 µg/mL [1] read?
The zone of inhibition at 500 µg/mL was 0 mm.

And the growth at 10 µM [2]?
Its growth at 10 µM is 68.7%.

And the zone of inhibition at 500 µg/mL [3]?
Its zone of inhibition at 500 µg/mL is 0 mm.

And the growth at 10 µM [4]?
The growth at 10 µM was -29.2%.

What about the GI50 [5] of the same molecule?
Its GI50 is 1.35 µM.

And the CC50 [5, 30]?
The CC50 was > 50.1 µM.

And the TGI ([5]; read-out: pTGI (converted))?
The TGI was 7.41 µM.

What about the GI50 [6] of the same molecule?
Its GI50 is 3.89 µM.

And the CC50 [6, 30]?
Its CC50 is > 50.1 µM.

What about the TGI ([6]; read-out: pTGI (converted)) of the same molecule?
Its TGI is 20 µM.

And the growth at 10 µM [7]?
Its growth at 10 µM is -49.9%.

And the growth at 10 µM [8]?
Its growth at 10 µM is -69.7%.

What about the GI50 [9] of the same molecule?
Its GI50 is 0.977 µM.

And the CC50 [9, 30]?
The CC50 was 25.7 µM.

And the TGI ([9]; read-out: pTGI (converted))?
The TGI was 3.98 µM.

And the growth at 10 µM [10]?
The growth at 10 µM was -32%.

And the zone of inhibition at 500 µg/mL [11]?
The zone of inhibition at 500 µg/mL was 18 mm.

And the GI50 [12]?
Its GI50 is 3.47 µM.

What about the CC50 [12, 30] of the same molecule?
Its CC50 is > 50.1 µM.

What about the TGI ([12]; read-out: pTGI) of the same molecule?
The TGI was > 50.1 µM.

And the growth at 10 µM [13]?
The growth at 10 µM was 57.8%.

What about the growth at 10 µM [14] of the same molecule?
The growth at 10 µM was 39.8%.

And the GI50 [15]?
Its GI50 is 2.45 µM.

And the CC50 [15, 30]?
The CC50 was 36.3 µM.

What about the TGI ([15]; read-out: pTGI (converted)) of the same molecule?
Its TGI is 11.5 µM.

And the growth at 10 µM [16]?
Its growth at 10 µM is 28.6%.

What about the growth at 10 µM [17] of the same molecule?
The growth at 10 µM was 42.8%.

And the GI50 [18]?
Its GI50 is 3.09 µM.

And the CC50 [18, 30]?
The CC50 was > 50.1 µM.

What about the TGI ([18]; read-out: pTGI (converted)) of the same molecule?
The TGI was 20.9 µM.

And the GI50 [19]?
The GI50 was 1.35 µM.

And the CC50 [19, 30]?
The CC50 was 38.9 µM.

What about the TGI ([19]; read-out: pTGI (converted)) of the same molecule?
Its TGI is 7.94 µM.

And the growth at 10 µM [20]?
The growth at 10 µM was 73.7%.

What about the growth at 10 µM [21] of the same molecule?
The growth at 10 µM was 53.1%.

And the growth at 10 µM [22]?
The growth at 10 µM was -59.5%.

What about the growth at 10 µM [23] of the same molecule?
Its growth at 10 µM is 68.3%.

And the GI50 [24]?
Its GI50 is 3.09 µM.

What about the CC50 [24, 30] of the same molecule?
The CC50 was 30.9 µM.

What about the TGI ([24]; read-out: pTGI (converted)) of the same molecule?
Its TGI is 11.5 µM.

And the GI50 [25]?
The GI50 was 1.35 µM.

What about the CC50 [25, 30] of the same molecule?
The CC50 was 30.2 µM.

What about the TGI ([25]; read-out: pTGI (converted)) of the same molecule?
The TGI was 3.98 µM.

What about the GI50 [26] of the same molecule?
Its GI50 is 3.47 µM.

And the CC50 [26, 30]?
Its CC50 is > 50.1 µM.

What about the TGI ([26]; read-out: pTGI (converted)) of the same molecule?
Its TGI is 22.4 µM.

And the growth at 10 µM [27]?
The growth at 10 µM was 62.8%.

What about the GI50 [28] of the same molecule?
Its GI50 is 2.95 µM.

What about the CC50 [28, 30] of the same molecule?
The CC50 was > 50.1 µM.

What about the TGI ([28]; read-out: pTGI (converted)) of the same molecule?
Its TGI is 38 µM.

What about the growth at 10 µM [29] of the same molecule?
The growth at 10 µM was 69.9%.
